IDE act: IDE (human) activation, cell-based. P14735. HEK cells, FAbeta-B cleavage, fluorescence polarization; 0% vehicle, 100% cell-free pure enzyme wells. activation, % at 5.96 µM. 0.073% of 340,000 active. AID 493087;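 active = activation above the mean of all tested compounds plus 3 SD, set per screening campaign, cut at about 17% in these data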
PHOSPHO1 block: inhibitors of human PHOSPHO1 phosphatase; recombinant PHOSPHO1, absorbance phosphatase assay; 1.1% of 290,000 active; inhibition, % at 13.3 µM; in the data active = inhibition above about 60%
proCasp7 act: counter-screen: procaspase-7 (human) activation | P55210 | recombinant procaspase-7, Ac-DEVD-pNA absorbance 405 nm; D23A/D198A/D206A triple mutant, cannot self-cleave; scale: DMSO 0, 5 µM enzyme 100 | activation, % at 8.5 µM | 0.093% of 330,000 active;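 active = percent activation above the screen-wide mean plus 3 SD, cut at about 25% in these data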
Target sequence (P55210 whole entry D23A/D198A/D206A): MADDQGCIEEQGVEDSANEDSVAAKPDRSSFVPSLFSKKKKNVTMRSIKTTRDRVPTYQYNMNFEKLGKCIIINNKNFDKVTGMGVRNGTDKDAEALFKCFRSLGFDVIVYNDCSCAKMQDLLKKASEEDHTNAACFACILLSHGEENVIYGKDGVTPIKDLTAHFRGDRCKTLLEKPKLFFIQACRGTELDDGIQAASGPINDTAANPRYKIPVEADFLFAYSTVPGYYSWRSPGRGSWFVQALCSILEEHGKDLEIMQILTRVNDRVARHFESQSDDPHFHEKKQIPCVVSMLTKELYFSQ
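Replicates: singlicate. Assay system: Procaspase-7 triple mutant (PC-7 D3A). Signal: 405 nm absorbance of p-nitroaniline. Times: 1 h preincubation, 2 h reaction. Buffer or medium: Zinc-free HEPES pH 7.4 with 300 mM NaCl, 0.01% Triton X-100. Also added: DEVD-pNA substrate. Benchmarks: DMSO wells as 0%, DMSO with 5 µM added PC-7 as 100%.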
IDE cell inh: cellular human IDE inhibition | HEK cells, FAbetaB cleavage, fluorescence polarization | P14735 | inhibition, % at 5.59 µM | 0.41% of 320,000 active;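 active = percent inhibition above the average of all tested compounds plus 3 SD, set per screening campaign, cut at about 16% in these data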;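 note: IDE supplied by intact live HEK cells; FP after avidin binding of uncleaved biotin substrate so inhibition keeps polarization high; 0% = DMSO wells and 100% = 60 µM reference IDE inhibitor Ii1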
UBC13 inh: human UBC13 polyubiquitination inhibition. P61088. inhibition, % at 20 µM. AID 485273. 0.47% of 330,000 active. UBC13 polyubiquitin chain formation, TR-FRET; in the data active = inhibition above about 45%, passing the limit was not always enough
procasp3 activ: activates human procaspase-3; P42574; recombinant procaspase-3 D3A, Ac-DEVD-pNA absorbance 405 nm; activation, % at 8.5 µM; 0.11% of 330,000 active; AID 463141;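 active = activation above the mean of all tested compounds plus 3 SD, cut at about 21% in these data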;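 note: 0% = DMSO alone and 100% = DMSO wells spiked with extra 5 µM PC-3 D3A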
Target sequence (P42574 whole entry D9A/D28A/D175A): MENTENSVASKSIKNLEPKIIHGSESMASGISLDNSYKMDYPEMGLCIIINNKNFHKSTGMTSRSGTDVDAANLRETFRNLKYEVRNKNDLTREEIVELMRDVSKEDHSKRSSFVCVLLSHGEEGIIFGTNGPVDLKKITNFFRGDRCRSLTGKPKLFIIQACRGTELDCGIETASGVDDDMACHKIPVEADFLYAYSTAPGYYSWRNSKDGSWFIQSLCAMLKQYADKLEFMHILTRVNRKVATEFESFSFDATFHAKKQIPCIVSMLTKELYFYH
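Compound: 8.5 µM single point, 0.8% DMSO / Material: Autoprocessing-dead procaspase-3 D3A mutant enzyme / Timing: 1 h preincubation plus 2 h reaction at 25 °C / Medium: Zinc-free HEPES/NaCl buffer with 0.01% Triton X-100 at pH 7.4 / Technique: 405 nm absorbance of p-nitroaniline, reads at 0 and 120 min / Repeats: one well per compound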
IDE inh confirm: cellular human IDE inhibition, confirmation. shares compounds with IDE cell inh. HEK cells, FAbetaB cleavage, fluorescence polarization. inhibition, % at 5.59 µM. 51% of 1,200 active. AID 435028;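 active = mean inhibition across triplicate wells above the cutoff set by the earlier primary insulin-degrading enzyme screen, cut at about 16% in these data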;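 note: 0% = DMSO wells and 100% = 60 µM reference IDE inhibitor Ii1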
HEK cytotox: HEK cell cytotoxicity, counter-screen for IDE inhibitors; shares compounds with IDE cell inh; HEK293 cytotoxicity, ATP luminescence; inhibition, % at 5.59 µM; 28% of 1,200 active; in the data active = inhibition above about 22%;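 note: 0% = vehicle wells and 100% = reference cytotoxic drug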
* marks the source's active call; other numbers are inactive results; · = not tested or not shown. In the library only some 1.9% were active in any assay of this set; here they are far more common.

SMILES	IDE act	PHOSPHO1 block	proCasp7 act	IDE cell inh	UBC13 inh	procasp3 activ	IDE inh confirm	HEK cytotox
COc1ccc(NCc2ccc(OC)c(Cn3ccnc3)c2)c(OC)c1	-4	·	-30	-2	-3	-25	·	·
Cc1cc(C)c2c(=O)n(CC(=O)Nc3ccc(Br)c(C)c3)sc2n1	-51	-138	-43	61*	-14	-22	19*	22
COc1ccc(Br)cc1/C=N/NC(=O)CNC(=O)C1COc2ccccc2O1 (stereo unspecified)	-22	11	-2	30*	21	0	23*	2
Cc1cc(N/N=C/c2ccccc2O)c2ccccc2n1	-2	19	-14	-2	4	-36	·	·
Nc1nnnn1/N=C/c1cc(Cl)cc(Cl)c1O	-36	-42	-4	19*	-3	-5	43*	8
Cc1ccc(S(=O)(=O)C(C#N)c2nc3ccccc3nc2N2CCN(C)CC2)cc1 (stereo unspecified)	3	-17	8	5	4	2	·	·
Cc1ccc2[nH]c3c(N4CCN(Cc5ccccc5)CC4)ncnc3c2c1	-13	-4	10	36*	12	4	17*	41*
N#Cc1ccc(CSc2nnc(-c3cccnc3)n2-c2ccccc2)cc1	-27	21	0	19*	-4	10	11	28*
C=CCc1cccc(/C=C/c2cc(=O)c3ccccc3[nH]2)c1O	-29	-2	7	17*	-7	4	3	11
COC1=C/C(=C/c2c(N)n3nc(CC(=O)N4CCCC4)sc3nc2=O)C=CC1=O	-45	24	-11	24*	-36	-1	126*	15
Cc1ccn2cc(-c3ccc(NC(=O)c4ccco4)cc3)nc2c1	-1	5	-11	18*	3	2	5	21
C#CCOCCOCCOCCNc1nc(N2CCN(C(=O)[C@H]([C@@H](C)CC)n3cc(CCCCN)nn3)CC2)nc(N2CCN(C(=O)[C@H](C)n3cc(CCCN=C(N)N)nn3)CC2)n1	-3	·	-3	8	30	4	·	·
CCN(CC(=O)Nc1c(F)cccc1F)C(=O)COc1ccc2c(c1)CCC2	-2	·	2	0	6	-9	·	·
CC1C/C(=C/c2cccn2C)C(=O)/C(=C/c2cccn2C)C1 (stereo unspecified)	-74	42	-37	39*	-106	-35	94*	23*
Cc1ccc(OC/C(=N\O)C(C)(C)C)c([N+](=O)[O-])c1	1	33	-1	2	4	-6	·	·
COc1ccc([C@H]2CC(=O)C=C(c3cccc(NC(C)=O)c3)C2)cc1	1	·	-4	1	-2	4	·	·
C/C(=N/NC(=O)c1ccncc1)c1cc2ccc(O)cc2oc1=O	-17	-9	-25	21*	-1	-15	26*	7
O=C(Nc1nc2c(s1)CN(Cc1ccccc1)CC2)C1CCC1	-1	42	15	11	3	16	·	·
CN(C)c1ccc(/C=C(\C#N)C(=O)Nc2nc3c(s2)CCN(Cc2ccccc2)C3)cc1	-28	22	2	38*	-217	1	58*	11
COc1cc(/C=C(\C#N)C(=O)NCc2cccs2)ccc1O	-41	-13	3	34*	-20	-12	45*	9
CCOC1=C/C(=C/c2c(N)n3nc(CC(=O)N4CCCC4)sc3nc2=O)C=CC1=O	-88	12	-1	30*	-34	0	39*	12
CC(=O)c1ccc2oc3ccccc3c(=O)c2c1	4	20	-15	-4	2	-1	·	·
O=C(N/N=C/c1sc2ccccc2c1O)c1ccccc1	-32	6	-4	34*	-54	-5	62*	115*
O=C(NC1CCCCC1)C(c1cccs1)N(C(=O)C(F)(F)F)c1ccccc1 (stereo unspecified)	2	-1	2	-3	-7	-2	·	·
O=C(Cc1n[nH]c(=O)c2ccccc12)Nc1cc(Cl)ccc1-n1cncn1	1	·	3	3	2	3	·	·
SMILES	IDE act	PHOSPHO1 block	proCasp7 act	IDE cell inh	UBC13 inh	procasp3 activ	IDE inh confirm	HEK cytotox
COc1ccc(/C=N/n2c(C)nc3sc(C)c(C)c3c2=O)cc1	·	27	7	8	3	2	·	·
CC[n+]1c(/C=C(\C)Nc2ccccc2)sc2ccccc21	-1	-7	-9	5	·	-23	·	·
O=C(NNC(=S)NC(=O)c1cccs1)c1ccc(O)cc1	2	-21	·	·	-14	·	·	·
O=C1/C(=C\c2cc([N+](=O)[O-])ccc2O)SC(=S)N1Cc1ccc(Cl)cc1	-57	·	-18	40*	·	-19	130*	15
Cc1cc(/C=C2\SC(=S)N(C)C2=O)c(C)n1-c1ccccc1O	-47	·	0	27*	-54	-13	29*	47*
CCc1ccc(Nc2n[n+](-c3ccccc3)c(-c3ccc(N(CC)CC)cc3)s2)cc1	-8	15	-18	19*	-52	-18	23*	58*
O=C(NCC(=O)N1CC=C(c2ccccc2)CC1)c1ccc(OC(F)F)cc1	-15	·	10	18*	0	5	15	55*
CCOc1ccccc1-n1c(SCC(=O)N2CCCc3ccccc32)nnc1-c1cccnc1	-38	-9	-2	33*	10	7	17*	16
COc1ccc(CC(=O)OCC(=O)Nc2c(C)n(C)n(-c3ccccc3)c2=O)cc1OC	-2	·	5	1	-4	7	·	·
COc1ccccc1NC(=O)c1ccc(Br)c(S(=O)(=O)N2CCCC2)c1	2	18	-4	-4	-5	3	·	·
Oc1ccc(Cl)cc1-c1cc(-c2ccco2)[nH]n1	3	0	3	1	2	-3	·	·
CCOc1ccc2[nH]c3c(N4CCN(c5ccccn5)CC4)ncnc3c2c1	-30	-7	-9	25*	10	-19	7	26*
CC1=C/C(=C\C=C(C#N)C#N)N(C)c2ccccc21	-87	15	-1	81*	-281	-1	125*	23*
COc1ccc(NS(=O)(=O)c2cccc(C(=O)O)c2)cc1S(=O)(=O)N1CCOCC1	6	·	-1	0	0	11	·	·
N#Cc1ccc(-c2cccnc2)nc1SCC(=O)c1ccccc1	-41	16	3	23*	-7	-4	42*	18
